Measurements published in ChEMBL document CHEMBL1156237, “Antiviral activity of benzimidazole derivatives. II. Antiviral activity of 2-phenylbenzimidazole derivatives” (Bioorg Med Chem, 2010).
Calls of active or inactive are those of the source. The rule behind the calls is not given here.

Columns and labels:
[1] = Cytotoxicity against human MT4 cells after 96 hrs by MTT assay; assay type: cell-based; settings: MT4 cells
Outline: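 Exponentially growing MT-4 cells at 1 × 10^5 cells/mL in RPMI-1640 with 10% FCS, exposed to serial compound dilutions at 37 °C, 5% CO2. Viability by MTT after 96 h; CC50 is the concentration reducing viability of mock-infected cells by 50%.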

Poliovirus 1 = assay: Antiviral activity against Polio virus type1 Sabin strain Chat infected in african green monkey Vero cells after 2 days by plaque reduction assay; assay type: functional, organism-based, Human poliovirus 1 strain Sabin; settings: Enterovirus C, 48 h
Human alphaherpesvirus 1 = assay: Antiviral activity against HSV1 KOS infected in african green monkey Vero cells after 3 days by plaque reduction assay; assay type: functional, organism-based; settings: Human alphaherpesvirus 1, KOS, 72 h
Outline: (§1)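 Plaque reduction assay. Vero 76 cells at 2 × 10^5/well, grown overnight to confluence in D-MEM with 10% FBS. Infected 2 h with 50–100 PFU/well, unadsorbed virus removed. Overlay of D-MEM with 1% inactivated FBS and 0.75% methylcellulose, with or without serial compound dilutions. Incubated at 37 °C for 3 days (HSV-1 KOS, CVB-2 Ohio-1) or 5 days (RSV A2). Fixed and stained with crystal violet in 50% ethanol; plaques counted; EC50 by linear regression.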

[2] = tested on: Vesicular stomatitis virus; assay: Antiviral activity against VSV Indiana lab infected in african green monkey Vero cells after 2 days by plaque reduction assay; assay type: functional, organism-based
Coxsackievirus B2 = assay: Antiviral activity against Human coxsackievirus B2 Ohio-1 infected in african green monkey Vero cells after 3 days by plaque reduction assay; assay type: functional, organism-based, Coxsackievirus B2 (strain Ohio-1); settings: Enterovirus B, Vero, 72 h; outline: as §1
[3] = tested on: Human immunodeficiency virus 1; assay: Antiviral activity against HIV1 3B infected in human MT4 cells assessed as protection from virus-induced cytopathogenicity after 4 days by MTT method; assay type: functional, organism-based
Outline: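 MT-4 cells, 1 × 10^4/well in RPMI with or without serial compound dilutions, infected with HIV-1 IIIB, 100 CCID50 (m.o.i. 0.01). Protection from virus-induced cytopathogenicity read by MTT.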

Yellow fever virus = assay: Antiviral activity against Yellow fever virus 17D infected in BHK cells assessed as protection from virus-induced cytopathogenicity after 3 to 4 days by MTT method; assay type: functional, organism-based
[4] = Cytotoxicity against BHK cells after 48 to 96 hrs by MTT assay; assay type: cell-based, Mesocricetus auratus; settings: hamster
Outline: (§2)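 Cell seeding: MDBK at 6 × 10^5 cells/mL in MEM-E with 10% horse serum and 1 mM Na pyruvate; BHK at 1 × 10^6 cells/mL in MEM-E with 10% FBS. Serial compound dilutions, 37 °C, 5% CO2. Viability of mock-infected cells by MTT after 48–96 h; CC50 is the concentration reducing viability by 50%.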

[5] = Cytotoxicity against african green monkey Vero cells; assay type: cell-based; settings: chlorocebus sabaeus
Outline: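 Vero 76 monolayers exposed to serial compound dilutions, run in parallel on the same 24-well plates as the plaque-reduction assays. CC50 is the concentration reducing viability of mock-infected cells by 50%.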

[6] = Cytotoxicity against MDBK cells after 48 to 96 hrs by MTT assay; assay type: cell-based, Bos taurus; settings: cattle, MDBK cells; outline: as §2
[7] = tested on: Bovine viral diarrhea virus 1; assay: Antiviral activity against Bovine viral diarrhea virus NADL infected in MDBK cells assessed as protection from virus-induced cytopathogenicity after 3 to 4 days by MTT method; assay type: functional, organism-based, Bovine viral diarrhea virus 1-NADL; settings: Bovine viral diarrhea virus isolates and strains, MDBK
Outline: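 Cytopathogenicity protection assay. MDBK cells at 3 × 10^4/well, grown overnight to confluence. Infected with BVDV NADL at m.o.i. 0.01 in MEM-E with 0.5% inactivated FBS, 1 mM Na pyruvate and 1% kanamycin. Serial compound dilutions added after 1 h. After 3–4 days at 37 °C, viability read by MTT; EC50 is the concentration giving 50% protection.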

Vaccinia virus = assay: Antiviral activity against Vaccinia virus Elstree-Lister infected in african green monkey Vero cells after 3 days by plaque reduction assay; assay type: functional, organism-based; settings: Orthopoxvirus vaccinia, 72 h
[8] = tested on: Respiratory syncytial virus; assay: Antiviral activity against RSV A2 infected in african green monkey Vero cells after 5 days by plaque reduction assay; assay type: functional, organism-based; outline: as §1
[9] = human respiratory syncytial virus, A2, Vero, 120 h

SMILES	CC50 at 96 h [1] [µM]	EC50 (Poliovirus 1) [µM]	EC50 (Human alphaherpesvirus 1) [µM]	Activity [2]	EC50 (Coxsackievirus B2) [µM]	Activity [3]	EC50 (Yellow fever virus) [µM]	CC50 [4] [µM]	CC50 [5] [µM]	CC50 [6] [µM]	EC50 [7] [µM]	EC50 (Vaccinia virus) [µM]	EC50 [8, 9] [µM]	EC50 ([8]; vero) [µM]
CCC(=O)Nc1ccc(-c2nc3ccccc3[nH]2)cc1	35	35	> 100	inactive	9	inactive	> 100	≥ 100	> 100	> 100	47			
O=C(CN1CCCCC1)Nc1ccc(-c2nc3ccccc3[nH]2)cc1	31	> 100	> 100	inactive	17	inactive	> 31	31	> 100	18	7			
Nc1ccc(-c2nc3cc(C(F)(F)F)ccc3[nH]2)cc1	62	47	> 100	inactive	17	inactive	> 100	100	> 100	82	15			
O=C(O)CCC(=O)Nc1ccc(-c2nc3cc(C(F)(F)F)ccc3[nH]2)cc1	> 100	> 100	> 100	inactive	> 100	inactive	> 100	> 100	> 100	> 100	> 100			
Nc1nc2c(ncn2COCCO)c(=O)[nH]1 [ACYCLOVIR]	> 100	> 100	3		> 100		> 100	> 100	> 100	> 100	> 100	> 100	> 100	
COc1c(C)c2c(c(O)c1C/C=C(\C)CCC(=O)O)C(=O)OC2 [MYCOPHENOLIC ACID]		> 13	> 13		> 13		> 100	> 100	≥ 13		> 42		0.6	
O=C(CNC12CC3CC(CC(C3)C1)C2)Nc1ccc(-c2nc3cc(C(F)(F)F)ccc3[nH]2)cc1	15	> 45	45	inactive	> 45	inactive	> 18	18	45	23	> 23			
O=C(CN1CCSCC1)Nc1ccc(-c2nc3cc(C(F)(F)F)ccc3[nH]2)cc1	6	> 100	> 100	inactive	> 100	inactive	> 100	> 100	> 100	> 100	> 100			
O=C(CN1CCOCC1)Nc1ccc(-c2nc3ccccc3[nH]2)cc1	100	> 100	> 100	inactive	> 100	inactive	> 100	> 100	> 100	77	> 77			
O=C(CN1CCCC1)Nc1ccc(-c2nc3ccccc3[nH]2)cc1	40	90	> 100	inactive	11	inactive	19	55	> 100	70	10			
O=c1cnn([C@@H]2O[C@H](CO)[C@@H](O)[C@H]2O)c(=O)[nH]1 (stereo in doubt; form 1) [6-AZAURIDINE]		> 20										11	1.2	
CC(=O)Nc1ccc(-c2nc3ccccc3[nH]2)cc1	100	> 100	> 100	inactive	87	inactive	> 100	> 100	> 100	> 100	90			
O=C(CCl)Nc1ccc(-c2nc3cc(C(F)(F)F)ccc3[nH]2)cc1	5	> 35	> 35	inactive	24	inactive	> 22	22	35	17	> 17			
C[C@@]1(O)[C@H](O)[C@@H](CO)O[C@H]1n1cnc2c(=O)[nH]c(N)nc21 [2'-B-METHYL-GUANOSINE]	> 100	> 100	> 100		20		1.8	90	> 100	> 100		> 100	> 100	
O=C(CN1CCCCC1)Nc1ccc(-c2nc3cc(C(F)(F)F)ccc3[nH]2)cc1	6	> 31	> 31	inactive	9	inactive	> 12	12	31	6	2			
O=C(CN1CCN(c2ccccc2)CC1)Nc1ccc(-c2nc3cc(C(F)(F)F)ccc3[nH]2)cc1	0.9	> 100	> 100	inactive	> 100	inactive	> 100	> 100	> 100	32	> 32			
NC(=O)c1ncn([C@@H]2O[C@H](CO)[C@@H](O)[C@H]2O)n1 [RIBAVIRIN]		> 100	> 100		> 100		> 100	> 100	> 100	> 100		> 100	7	
CN1CCN(CC(=O)Nc2ccc(-c3nc4cc(Cl)c(Cl)cc4[nH]3)cc2)CC1	11	89	51	inactive	> 100	inactive	> 41	41	> 100	90	4	6		
O=c1cnn([C@@H]2O[C@H](CO)[C@@H](O)[C@H]2O)c(=O)[nH]1 (stereo in doubt; form 2) [6-AZAURIDINE]			> 20		> 20		26	> 100		> 100	> 100			1.2
O=C(CN1CCOCC1)Nc1ccc(-c2nc3cc(C(F)(F)F)ccc3[nH]2)cc1	> 100	> 100	> 100	inactive	> 100	inactive	> 86	86	> 100	> 100	> 100			
O=C(Nc1ccc(-c2nc3cc(C(F)(F)F)ccc3[nH]2)cc1)Nc1ccc(-c2nc3cc(C(F)(F)F)ccc3[nH]2)cc1	> 100	> 100	> 100	inactive	> 100	inactive	> 17	17	> 100	> 100	> 100			
C#C[C@@]1(O)[C@H](O)[C@@H](CO)O[C@H]1n1ccc(N)nc1=O [2'-ETHYNYL-D-CYTIDINE]	≥ 100	23	> 100		27		> 100	> 100	> 100	> 100	38	> 100	> 100	
